The EternaBench riboswitch data

Tested on: MS2 coat protein
Assay: apparent Kd, MS2 coat protein; higher = weaker binding; RNA-MaP array; FMN 200 µM where present
Procedure, shortened: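 Stalled E. coli RNA polymerase transcribed the designs on Illumina sequencing-chip clusters. SNAP-549-labelled MS2 coat protein was titrated from 0.7 or 1.5 nM, doubling to 3 µM, without and then with constant ligand, in 100 mM Tris-HCl pH 7.5, 80 mM KCl, 4 mM MgCl2, BSA, DTT, yeast tRNA and Tween-20. Per-cluster binding curves were fitted to green signal normalised to red-channel RNA signal and control-cluster median Fmax. The apparent Kd is the median of the filtered fits.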

[1] = designed as: ON switch for flavin mononucleotide, no ligand
[2] = ligand present: flavin mononucleotide, designed as: ON switch for flavin mononucleotide
[3] = designed as: OFF switch for flavin mononucleotide, no ligand
[4] = ligand present: flavin mononucleotide, designed as: OFF switch for flavin mononucleotide

AAUAAACUCACAGGAUAUAGCAGAGGUCGCUUGAACUUACAGGCGACGAGGCUAGAAGGGUGACCACAUGAGGAUCACCCAUGU
apparent Kd [1]: 1.19 µM
apparent Kd [2]: 0.135 µM

AAACAUGUCCGAGGAUAUCUGAGAUCAUUUUCAAGAGAAGGCGGACAUGAGGAUCACCCAUGUCUCUCCUCAUCAACUCCAAAG
apparent Kd [3]: 0.00722 µM
apparent Kd [4]: 0.0356 µM

ACGAAACAUGAGGAUCACCCAUGUGAGGAUAUGUAAAUAGUAAACAAAUAAGAAAUAAACAGAAGGCACACAGG
apparent Kd [3]: 0.0329 µM
apparent Kd [4]: 0.067 µM

CUAGAGGAUUAAGGAUAUGCAGAGAGAUCAUGCGCGUCGCGCACAUGAGGAUCACCCAUGUAAGAGCAGAAGGUAACUAUGAUC
apparent Kd [3]: 0.0183 µM
apparent Kd [4]: 0.0166 µM

UUGGACGUCGUAGGAUAUGUAGGAUAUUCCUACAUGAGGAUCACCCAUGUUGACAUGGAAGAAGGACAGAAAGACGAUGUCCAU
apparent Kd [1]: 0.333 µM
apparent Kd [2]: 0.00663 µM

GUGCACAUUCGAGGAUAUCGGAGAGGAGUCCUUCGAGAAGGCGAUUCGUGCCGUGUUAUUCUGGACAUGAGGAUCACCCAUGUG
apparent Kd [1]: 0.106 µM
apparent Kd [2]: 0.0357 µM

GCACUGGAUGUAGGAUAUCAGGACGAUAAGUCCUGAGAAGGACAUGAGGAUCACCCAUGUAAACCUCACCAGUGCUAUAAUAUA
apparent Kd [3]: 0.0155 µM
apparent Kd [4]: 0.0211 µM

ACUUGUUACUUAUUCAUUGAUUUGUAGGAUAUACGUACAUGAGGAUCACCCAUGUUACAUGUUAUGUAGAAGGACAUCUAAUUU
apparent Kd [3]: 0.0122 µM
apparent Kd [4]: 0.0126 µM

AAGAAGUGAGGAUAUACGCGAACAAAAAAAAAAAAGAAAGCGUAGAAGGCACAUGAGGAUCACCCAUGUCAAAA
apparent Kd [3]: 0.0261 µM
apparent Kd [4]: 0.0273 µM

UUGGCAACGUAGAAGGGUGACAUGAGGAUCACCCAUGUGCCGAUAUAUCUCGAGAUAUGUCGGCCACAGGAUAUACGUGCCAUC
apparent Kd [1]: 0.0359 µM
apparent Kd [2]: 0.0352 µM

CCAUAUAACUGAGGAUAUACUCACCACUAACAUGUAGAAGGCAGACAUGAGGAUCACCCAUGUGAUUUCUCAAUAUUAUACAUC
apparent Kd [3]: 0.901 µM
apparent Kd [4]: 0.658 µM

UGUACGGACAUGAGGAUCACCCAUGUAACCAAGCAGUUGGUACAGGAUAUCGCUUAAUAACUAAGCGAGAAGGGUGGUUCUGCA
apparent Kd [1]: 0.0325 µM
apparent Kd [2]: 0.0634 µM

GGUUGGCGAGGAUAUACAUGAGGAUCACCCAUGUGGUCCUGCGGUGGUCUCGCCCUUUGUAGAAGGCGCGGGUC
apparent Kd [3]: 0.0357 µM
apparent Kd [4]: 0.0306 µM

UUUGAAUAAGUGAGGAUAUACUGUUAGUAUUGAUUGUAGAAGGUACAUGAGGAUCACCCAUGUUUAGUAUUUAU
apparent Kd [3]: 0.0163 µM
apparent Kd [4]: 0.0159 µM

CAAAAGCGAGGAUAUACAUGAGGAUCACCCAUGUGGCAGCCAUGUAGGAGUGACGUCGGUAGAAGGCGCACCCU
apparent Kd [3]: 0.0998 µM
apparent Kd [4]: 0.141 µM

GUCGGAAACGACAAAGUAGCAUAGGAGGAUAUUCAUCCUCACAUGAGGAUCACCCAUGUAAAUUGGGAGAAGGCCUAUGCUACA
apparent Kd [1]: 0.515 µM
apparent Kd [2]: 0.301 µM

GGAAAGGACAGAGGAUAUACGUGCUAGAGAUACUAGCAAAAUUUCCUCACAUGAGGAUCACCCAUGUAGAAGGCUGUCCUAUCG
apparent Kd [3]: 0.0162 µM
apparent Kd [4]: 0.394 µM

CCGAGUGGCGUACAGGAUAUGUUGCGUGGAACAUGAGGAUCACCCAUGUAUUUGCUCCUGCAUACGCAGAAGGGUGCGUCCUGGG
apparent Kd [1]: 0.0529 µM
apparent Kd [2]: 0.0174 µM

AGGAUUGUGCUAGGAUAUCCAGGUUUGCAGCGAGGAGAAGGAGCACAUGAGGAUCACCCAUGUUCUCAAAGGCCACGGCAAUAU
apparent Kd [3]: 0.00698 µM
apparent Kd [4]: 0.0134 µM

CUAUGUUAGCAGGAUAUGCCAUUAUUCCUUUACGCAGAAGGGCUUACAUGAGGAUCACCCAUGUUACAUUUCAU
apparent Kd [3]: 0.0141 µM
apparent Kd [4]: 0.0298 µM

AAAAUGUCAGGAUAUUGUUAGUUUAGUUGUUUGUAUUAGUUCGAGAAGGGACAUGAGGAUCACCCAUGUUGAAA
apparent Kd [3]: 0.0338 µM
apparent Kd [4]: 0.033 µM

UUUUACCUAGGAUAUACAUUUUUUUUAUUAUUUUCAUUAUAACAUGAGGAUCACCCAUGUAGAAGGAGGAUUUU
apparent Kd [3]: 0.0284 µM
apparent Kd [4]: 0.0336 µM

UCUGCCGCCGUGAGGAUAUGCCCAAACAAAAGCGGGCAGAAGGCACAUGAGGAUCACCCAUGUCCCGCGGUUUU
apparent Kd [3]: 0.0185 µM
apparent Kd [4]: 0.037 µM

GUAAGUACGAGAGGAUAUUGACAUGAGGAUCACCCAUGUAUUUGGGAGUGUUCACUGAAUUCUUACGAGAAGGCUCGUACAUAC
apparent Kd [3]: 0.218 µM
apparent Kd [4]: 0.242 µM

UUCCUCGAAGGAUAUUCGACUAGGUACAUGAGGAUCACCCAUGUCAUGAGCCCAAUAGGCGAAGAAGGUCGAGUGU
apparent Kd [3]: 0.0235 µM
apparent Kd [4]: 0.0346 µM

UGAUCGAGAGAUCUUAGAUUCUGGUAGGAUAUACAUUAUGUAAAAUUUACAUGAGGAUCACCCAUGUAGAAGGACUAGAGUCUA
apparent Kd [3]: 0.00619 µM
apparent Kd [4]: 0.0148 µM

UUGCCUCAGAACAUGAGGAUCACCCAUGUGCUGCGGGCAACGUAGGAUAUGAUGGUAUUAUACCGUCAGAAGGAUGAUGGUACU
apparent Kd [1]: 0.00559 µM
apparent Kd [2]: 0.0052 µM

GUGACGAAUGUAGGAUAUGCUGAGGAAUACUCAGCAGAAGGACAUGAGGAUCACCCAUGUCAUCCUUAUAAUAAAUAACGUCAC
apparent Kd [3]: 0.0126 µM
apparent Kd [4]: 0.0181 µM

CCUAAGGACACAGGAUAUAGCGCGGUGGCUGGGCUCCAACGGCGAGCGACGCUAGAAGGGUGACCACAUGAGGAUCACCCAUGU
apparent Kd [1]: 0.517 µM
apparent Kd [2]: 0.122 µM

UCUUUGUUUGUGAGGAUAUCGGUGGGAUGGGUUGUCGAGAAGGCACAUGAGGAUCACCCAUGUGUGGGACAGCA
apparent Kd [3]: 0.0153 µM
apparent Kd [4]: 0.0152 µM

GGUUGUCAUCGUCAUCCUUUCCGUACAUGAGGAUCACCCAUGUAGGAUAUGCUGCUCUCGGUGUGGCAGAAGGGCGUGUGUCUU
apparent Kd [3]: 0.017 µM
apparent Kd [4]: 0.0187 µM

AUUUAAAAGUCAGGAUAUGGUAGAUUAUUCUUAUCAGAAGGGAUUAUUAUACUCAAGUACAUGAGGAUCACCCAUGUUAAAUCA
apparent Kd [1]: 0.0181 µM
apparent Kd [2]: 0.0102 µM

UGGACCGAGCUGUCGGUUGACUCUUAGGAUAUGACAUGAGGAUCACCCAUGUGGGAUCUAAAUUGUCAGAAGGAGGGUUCUGGG
apparent Kd [3]: 0.283 µM
apparent Kd [4]: 0.0514 µM

GGUGCGUUUGUGAGGAUAUGCUGGUCCUUGGAUCUGCAGAAGGCACAUGAGGAUCACCCAUGUGGUGUCGUACC
apparent Kd [3]: 0.293 µM
apparent Kd [4]: 0.0365 µM

AUGAUUAUAUUAUACAUGAGGAUCACCCAUGUUAUAAGUCAUGAGGAUAUGGUAUUGUAGUUUUUCCAGAAGGCAUUUAACUUA
apparent Kd [1]: 0.00791 µM
apparent Kd [2]: 0.00547 µM

CCCUGAGAUUGGUUAAUUGGCUGAUAGGAUAUCCUCGGACAUGAGGAUCACCCAUGUUAACUAUUGGAGAAGGGUCAGCGAAAG
apparent Kd [1]: 0.607 µM
apparent Kd [2]: 0.0902 µM
